Activity calls are given as the source filed them. No cut-off for these calls is given here.
Assays:
[1] = system: CCRF-CEM; test: Cytotoxicity against human CCRF-CEM cells assessed as inhibition of cell growth incubated for 72 hrs by MTS assay; type: functional, cell-based
In short: (§1)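 MTS assay on eight human cancer lines and two non-tumour fibroblast lines. IC50 is the concentration that inhibits cell growth by 50 %. SD typically up to 15 % of the mean.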

[2] = system: CEM-DNR; test: Cytotoxicity against human CEM-DNR cells assessed as inhibition of cell growth incubated for 72 hrs by MTS assay; type: functional, cell-based; in short: as §1
[3] = system: HCT-116; test: Cytotoxicity against human HCT-116 cells assessed as inhibition of cell growth incubated for 72 hrs by MTS assay; type: functional, cell-based; conditions: HCT-116, 72 h; in short: as §1
[4] = system: HCT 116 TP53(-/-); test: Cytotoxicity against human HCT116-p53-null cells assessed as inhibition of cell growth incubated for 72 hrs by MTS assay; type: functional, cell-based; in short: as §1
[5] = system: K562; test: Cytotoxicity against human K562 cells assessed as inhibition of cell growth incubated for 72 hrs by MTS assay; type: functional, cell-based; conditions: K562, 72 h; in short: as §1
[6] = Cytotoxicity against human K562-Tax cells assessed as inhibition of cell growth incubated for 72 hrs by MTS assay; type: functional, cell-based; in short: as §1
[7] = system: A549; test: Cytotoxicity against human A549 cells assessed as inhibition of cell growth incubated for 72 hrs by MTS assay; type: functional, cell-based; conditions: A549, 72 h; in short: as §1
[8] = system: U2OS; test: Cytotoxicity against human U2OS cells assessed as inhibition of cell growth incubated for 72 hrs by MTS assay; type: functional, cell-based; in short: as §1
[9] = Cytotoxicity against human BJ cells assessed as inhibition of cell growth incubated for 72 hrs by MTS assay; type: toxicity, cell-based; in short: as §1
[10] = Cytotoxicity against human MRC5 cells assessed as inhibition of cell growth incubated for 72 hrs by MTS assay; type: toxicity, cell-based; in short: as §1
[11] = Stability in human plasma assessed as compound remaining at 2 uM incubated for 15 mins by RF-MS analysis; type: ADME, cell-free; conditions: read-out: Stability
In short: (§2)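 Human plasma stability, plasma protein binding and liver microsome stability, each run in triplicate. Error deviations below 10 %.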

[12] = Stability in human plasma assessed as compound remaining at 2 uM incubated for 30 mins by RF-MS analysis; type: ADME, cell-free; conditions: read-out: Stability; in short: as §2
[13] = Stability in human plasma assessed as compound remaining at 2 uM incubated for 60 mins by RF-MS analysis; type: ADME, cell-free; conditions: read-out: Stability; in short: as §2
[14] = Stability in human plasma assessed as compound remaining at 2 uM incubated for 120 mins by RF-MS analysis; type: ADME, cell-free; conditions: read-out: Stability; in short: as §2
[15] = Plasma protein binding in human assessed as fraction bound at 10 uM incubated for 4 hrs by rapid equilibrium dialysis based RF-MS analysis; type: ADME, cell-free; conditions: read-out: PPB (converted); in short: as §2
[16] = Metabolic stability in human liver microsomes assessed as parent compound remaining at 2 uM incubated for 15 mins in presence of NADPH by RF-MS analysis; type: ADME, Microsome; conditions: read-out: Stability; in short: as §2
[17] = Metabolic stability in human liver microsomes assessed as parent compound remaining at 2 uM incubated for 30 mins in presence of NADPH by RF-MS analysis; type: ADME, Microsome; conditions: read-out: Stability; in short: as §2
[18] = Metabolic stability in human liver microsomes assessed as parent compound remaining at 2 uM incubated for 60 mins in presence of NADPH by RF-MS analysis; type: ADME, Microsome; conditions: read-out: Stability; in short: as §2
[19] = system: CCRF-CEM; test: Induction of apoptosis in human CCRF-CEM cells assessed as viable cells at 1 times IC50 incubated for 24 hrs by Annexin V-FITC and PI staining based flow cytometric analysis (reference value: 97.4 %); type: functional
In short: (§3)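 Washed in Ca2+-containing binding buffer, then stained 15 min at room temperature in the dark with Annexin V-FITC and propidium iodide (PI at half the kit-recommended level). Read at once by flow cytometry with a 488 nm laser, ≥10,000 cells. Debris excluded; quadrants viable, early apoptotic, late apoptotic/necrotic, necrotic. Three independent experiments.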

[20] = system: CCRF-CEM; test: Induction of apoptosis in human CCRF-CEM cells assessed as early apoptotic cells at 1 times IC50 incubated for 24 hrs by Annexin V-FITC and PI staining based flow cytometric analysis (reference value: 2.1 %); type: functional; in short: as §3
[21] = system: CCRF-CEM; test: Induction of apoptosis in human CCRF-CEM cells assessed as late apoptotic cells at 1 times IC50 incubated for 24 hrs by Annexin V-FITC and PI staining based flow cytometric analysis (reference value: 0.4 %); type: functional; in short: as §3
[22] = system: CCRF-CEM; test: Induction of apoptosis in human CCRF-CEM cells assessed as necrotic cells at 1 times IC50 incubated for 24 hrs by Annexin V-FITC and PI staining based flow cytometric analysis (reference value: 0.4 %); type: functional; in short: as §3
[23] = system: CCRF-CEM; test: Induction of apoptosis in human CCRF-CEM cells assessed as viable cells at 5 times IC50 incubated for 24 hrs by Annexin V-FITC and PI staining based flow cytometric analysis (reference value: 97.4 %); type: functional; in short: as §3
[24] = system: CCRF-CEM; test: Induction of apoptosis in human CCRF-CEM cells assessed as early apoptotic cells at 5 times IC50 incubated for 24 hrs by Annexin V-FITC and PI staining based flow cytometric analysis (reference value: 2.1 %); type: functional; in short: as §3
[25] = system: CCRF-CEM; test: Induction of apoptosis in human CCRF-CEM cells assessed as late apoptotic cells at 5 times IC50 incubated for 24 hrs by Annexin V-FITC and PI staining based flow cytometric analysis (reference value: 0.4 %); type: functional; in short: as §3
[26] = system: CCRF-CEM; test: Induction of apoptosis in human CCRF-CEM cells assessed as necrotic cells at 5 times IC50 incubated for 24 hrs by Annexin V-FITC and PI staining based flow cytometric analysis (reference value: 0.4 %); type: functional; in short: as §3
[27] = system: Mitochondrial membrane; test: Induction of mitochondrial membrane potential depolarization in human CCRF-CEM cells assessed as fold increase in fluorescence intensity at 5 times IC50 incubated for 24 hrs by JC-1 staining based flow cytometry; type: cell membranes
[28] = system: Mitochondrial membrane; test: Induction of mitochondrial membrane potential depolarization in human CCRF-CEM cells assessed as fold increase in fluorescence intensity incubated for 24 hrs by JC-1 staining based flow cytometry; type: cell membranes
[29] = system: CCRF-CEM; test: Induction of cell cycle arrest in human CCRF-CEM cells assessed as increase in accumulation of G0/G1 phase at 5 times IC50 incubated for 24 hrs by RNase/PI staining based flow cytometry; type: functional
In short: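 Propidium iodide staining and flow cytometry with a 488 nm laser, ≥10,000 intact cells. Phase proportions compared with untreated cells; SEM of three independent experiments.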

[30] = system: CCRF-CEM; test: Inhibition of DNA synthesis in human CCRF-CEM cells at 1 times IC50 incubated for 24 hrs by BrdU incorporation based flow cytometry; type: functional
In short: (§4)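 Fixed in ice-cold 70 % ethanol, DNA denatured in 2 M HCl for 30 min, neutralised with borax. Stained with anti-BrdU plus FITC secondary, then PI/RNase A for 1 h. Flow cytometry; % BrdU-positive cells.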

[31] = system: CCRF-CEM; test: Inhibition of DNA synthesis in human CCRF-CEM cells at 5 times IC50 incubated for 24 hrs by BrdU incorporation based flow cytometry; type: functional; in short: as §4
[32] = system: CCRF-CEM; test: Inhibition of RNA synthesis in human CCRF-CEM cells at 1 times IC50 incubated for 24 hrs by BrU incorporation based flow cytometry; type: functional
In short: (§5)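 Fixed in 1 % paraformaldehyde/0.05 % NP-40 (15 min at room temperature, then 4 °C overnight). Stained with cross-reacting anti-BrdU plus FITC secondary (45 min each), then PI/RNase A. Flow cytometry; % BrU-positive cells.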

[33] = system: CCRF-CEM; test: Inhibition of RNA synthesis in human CCRF-CEM cells at 5 times IC50 incubated for 24 hrs by BrU incorporation based flow cytometry; type: functional; in short: as §5
[34] = system: CCRF-CEM; test: Induction of cell cycle arrest in human CCRF-CEM cells assessed as downregulation of total AKT expression at 5 times IC50 incubated for 24 hrs by Western blotting analysis; type: functional, cell-based
In short: (§6)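 30 µg protein per lane on SDS-PAGE, transferred to nitrocellulose, blocked in 5 % BSA/TBS-Tween. Primary antibodies overnight at 4 °C (Akt, P-Akt Ser473, STAT-3, caspase-3, PARP, cyclin D, cyclin A, Bcl-xL, Bak, Bid, Bim), then HRP secondary and ECL detection. GAPDH as loading control.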

[35] = system: CCRF-CEM; test: Induction of cell cycle arrest in human CCRF-CEM cells assessed as downregulation of Cyclin A expression at 5 times IC50 incubated for 24 hrs by Western blotting analysis; type: functional, cell-based; in short: as §6
[36] = system: CCRF-CEM; test: Induction of cell cycle arrest in human CCRF-CEM cells assessed as downregulation of total STAT3 expression at 5 times IC50 incubated for 24 hrs by Western blotting analysis; type: functional, cell-based; in short: as §6
[37] = system: CCRF-CEM; test: Induction of cell cycle arrest in human CCRF-CEM cells assessed as downregulation of Cyclin D expression at 5 times IC50 incubated for 24 hrs by Western blotting analysis; type: functional, cell-based; in short: as §6
[38] = system: CCRF-CEM; test: Induction of apoptosis in human CCRF-CEM cells assessed as downregulation of caspase-3 expression at 5 times IC50 incubated for 24 hrs by Western blotting analysis; type: functional, cell-based; in short: as §6
[39] = system: CCRF-CEM; test: Induction of apoptosis in human CCRF-CEM cells assessed as upregulation of BID expression at 1 to 5 times IC50 incubated for 24 hrs by Western blotting analysis; type: functional, cell-based; in short: as §6
[40] = system: CCRF-CEM; test: Induction of apoptosis in human CCRF-CEM cells assessed as upregulation of BIM expression at 1 to 5 times IC50 incubated for 24 hrs by Western blotting analysis; type: functional, cell-based; in short: as §6
[41] = system: CCRF-CEM; test: Induction of apoptosis in human CCRF-CEM cells assessed as downregulation of BCL-XL expression at 5 times IC50 incubated for 24 hrs by Western blotting analysis; type: functional, cell-based; in short: as §6

- remaining at 0.25 h, 2 µM [11]: 106%
- remaining at 0.5 h, 2 µM [12]: 92%
- remaining at 1 h, 2 µM [13]: 93%
- remaining at 2 h, 2 µM [14]: 89%
- fraction unbound at 4 h, 10 µM [15]: 0.37
- remaining at 0.25 h, 2 µM [16]: 100%
- remaining at 0.5 h, 2 µM [17]: 102%
- remaining at 1 h, 2 µM [18]: 97%
- fold change (FC) [27]: > 20
- Activity [28]: Dose-dependent-effect
Structure (SMILES): CC1(C)[C@@H](O)CC[C@]2(C)[C@H]3CC[C@@H]4[C@H]5[C@H](c6cc7c(c(-c8ccccc8)c6)C(=O)N(c6ccc(N)cc6)C7=O)CC[C@]5(C(=O)O)CC[C@@]4(C)[C@]3(C)CC[C@@H]12
- IC50 [1]: 4.09 µM
- IC50 [2]: 6.29 µM
- IC50 [3]: 12 µM
- IC50 [4]: 17.1 µM
- IC50 [5]: 20.9 µM
- IC50 [6]: 4.34 µM
- IC50 [7]: 21 µM
- IC50 [8]: 15.6 µM
- IC50 at 72 h [9]: 40.6 µM
- IC50 at 72 h [10]: 19.4 µM
- Activity [19]: 92.4%
- Activity [20]: 4.8%
- Activity [21]: 2.8%
- Activity [22]: 0%
- Activity [23]: 87.5%
- Activity [24]: 7.8%
- Activity [25]: 4.7%
- Activity [26]: 0%
- Activity [29]: Active
- inhibition (INH) [30]: 30%
- inhibition (INH) [31]: 13.6%
- inhibition (INH) [32]: 24%
- inhibition (INH) [33]: 45.4%
- Activity [34]: Active; Slight Activity Observed
- Activity [35]: Active
- Activity [36]: Active
- Activity [37]: Active
- Activity [38]: Active
- Activity [39]: Active
- Activity [40]: Active
- Activity [41]: Active
